Reference: ChEMBL document CHEMBL3627671, “Novel derivatives of nitro-substituted salicylic acids: Synthesis, antimicrobial activity and cytotoxicity” (Bioorg Med Chem, 2015)
In brackets after ≈: the same amount, converted by molar mass.

Tests used:
Assay type in all cases: functional
Staphylococcus aureus [1] = assay: Antibacterial activity against Staphylococcus aureus CCM 4516/08 after 24 hrs by microdilution broth method; settings: CCM 4516/08, 24 h
Staphylococcus aureus [2] = assay: Antibacterial activity against Staphylococcus aureus CCM 4516/08 after 48 hrs by microdilution broth method; settings: CCM 4516/08, 48 h
Staphylococcus aureus [3] = assay: Antibacterial activity against methicillin-resistant Staphylococcus aureus H 5996/08 after 24 hrs by microdilution broth method; settings: H 5996/08, 24 h
Staphylococcus aureus [4] = assay: Antibacterial activity against methicillin-resistant Staphylococcus aureus H 5996/08 after 48 hrs by microdilution broth method; settings: H 5996/08, 48 h
[5] = tested on: Staphylococcus epidermidis; assay: Antibacterial activity against Staphylococcus epidermidis H 6966/08 after 24 hrs by microdilution broth method; settings: H 6966/08, 24 h
In short: (§1)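 Mueller-Hinton broth microdilution (modified M07-A07), pH 7.4 (±0.2). Compounds dissolved in DMSO, tested at final 500 to 0.49 µmol/L. Inoculum in sterile water matched to 0.5 McFarland. Incubated in the dark, humid atmosphere, 35 °C, read at 24 and 48 h visually and at 540 nm. MIC taken as ≥95% growth reduction (IC95) versus control.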

[6] = tested on: Staphylococcus epidermidis; assay: Antibacterial activity against Staphylococcus epidermidis H 6966/08 after 48 hrs by microdilution broth method; settings: H 6966/08, 48 h; in short: as §1
Enterococcus sp. [7] = assay: Antibacterial activity against Enterococcus sp. J 14365/08 after 24 hrs by microdilution broth method; settings: J 14365/08, 24 h; in short: as §1
Enterococcus sp. [8] = assay: Antibacterial activity against Enterococcus sp. J 14365/08 after 48 hrs by microdilution broth method; settings: J 14365/08, 48 h; in short: as §1
Escherichia coli [9] = assay: Antibacterial activity against Escherichia coli CCM4517 after 24 hrs by microdilution broth method; settings: CCM4517, 24 h; in short: as §1
Escherichia coli [10] = assay: Antibacterial activity against Escherichia coli CCM4517 after 48 hrs by microdilution broth method; settings: CCM4517, 48 h; in short: as §1
Klebsiella pneumoniae [11] = assay: Antibacterial activity against Klebsiella pneumoniae D 11750/08 after 24 hrs by microdilution broth method; settings: D 11750/08, 24 h; in short: as §1
Klebsiella pneumoniae [12] = assay: Antibacterial activity against Klebsiella pneumoniae D 11750/08 after 48 hrs by microdilution broth method; settings: D 11750/08, 48 h; in short: as §1
Klebsiella pneumoniae [13] = assay: Antibacterial activity against ESBL-positive Klebsiella pneumoniae J 14368/08 after 24 hrs by microdilution broth method; settings: J 14368/08, 24 h; in short: as §1
Klebsiella pneumoniae [14] = assay: Antibacterial activity against ESBL-positive Klebsiella pneumoniae J 14368/08 after 48 hrs by microdilution broth method; settings: J 14368/08, 48 h; in short: as §1
Pseudomonas aeruginosa [15] = assay: Antibacterial activity against Pseudomonas aeruginosa CCM 1961 after 24 hrs by microdilution broth method; settings: CCM 1961, 24 h; in short: as §1
Pseudomonas aeruginosa [16] = assay: Antibacterial activity against Pseudomonas aeruginosa CCM 1961 after 48 hrs by microdilution broth method; settings: CCM 1961, 48 h; in short: as §1
Candida albicans [17] = assay: Antifungal activity against Candida albicans ATCC 44859 after 24 hrs by microdilution broth method; settings: ATCC 44859, 24 h
In short: (§2)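 CLSI M27-A3 broth microdilution in RPMI 1640 with glutamine, buffered to pH 7.0 with MOPS; DMSO diluent. Yeast inoculum 5 × 10^3 ± 0.2 CFU/mL. Moulds grown on Sabouraud agar 3–10 days before spore harvest, final inoculum 0.5-5 × 10^4 CFU/mL, checked in a Bürker chamber. Incubated dark, humid, 35 °C, read at 24 and 48 h visually and at 540 nm. MIC taken as ≥80% (yeasts) or ≥50% (filamentous) growth reduction versus control.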

Candida albicans [18] = assay: Antifungal activity against Candida albicans ATCC 44859 after 48 hrs by microdilution broth method; settings: ATCC 44859, 48 h; in short: as §2
Candida tropicalis [19] = assay: Antifungal activity against Candida tropicalis 156 after 24 hrs by microdilution broth method; settings: Candida tropicalis, 156, 24 h; in short: as §2
Candida tropicalis [20] = assay: Antifungal activity against Candida tropicalis 156 after 48 hrs by microdilution broth method; settings: Candida tropicalis, 156, 48 h; in short: as §2
Pichia kudriavzevii [21] = assay: Antifungal activity against Candida krusei E28 after 24 hrs by microdilution broth method; settings: E28, 24 h; in short: as §2
Pichia kudriavzevii [22] = assay: Antifungal activity against Candida krusei E28 after 48 hrs by microdilution broth method; settings: E28, 48 h; in short: as §2
Nakaseomyces glabratus [23] = assay: Antifungal activity against Candida glabrata 20/I after 24 hrs by microdilution broth method; in short: as §2
Nakaseomyces glabratus [24] = assay: Antifungal activity against Candida glabrata 20/I after 48 hrs by microdilution broth method; in short: as §2
Trichosporon asahii [25] = assay: Antifungal activity against Trichosporon asahii 1188 after 24 hrs by microdilution broth method; settings: Trichosporon asahii, 1188, 24 h; in short: as §2
Trichosporon asahii [26] = assay: Antifungal activity against Trichosporon asahii 1188 after 48 hrs by microdilution broth method; settings: Trichosporon asahii, 1188, 48 h; in short: as §2
Aspergillus fumigatus [27] = assay: Antifungal activity against Aspergillus fumigatus 231 after 24 hrs by microdilution broth method; settings: Aspergillus fumigatus, 231, 24 h; in short: as §2
Aspergillus fumigatus [28] = assay: Antifungal activity against Aspergillus fumigatus 231 after 48 hrs by microdilution broth method; settings: Aspergillus fumigatus, 231, 48 h; in short: as §2
Lichtheimia corymbifera [29] = assay: Antifungal activity against Absidia corymbifera 272 after 24 hrs by microdilution broth method; settings: Lichtheimia corymbifera, 272, 24 h; in short: as §2
Lichtheimia corymbifera [30] = assay: Antifungal activity against Absidia corymbifera 272 after 48 hrs by microdilution broth method; settings: Lichtheimia corymbifera, 272, 48 h; in short: as §2
[31] = tested on: Trichophyton mentagrophytes; assay: Antifungal activity against Trichophyton mentagrophytes 445 after 24 hrs by microdilution broth method; settings: Trichophyton mentagrophytes, 445, 24 h
[32] = tested on: Trichophyton mentagrophytes; assay: Antifungal activity against Trichophyton mentagrophytes 445 after 48 hrs by microdilution broth method; settings: Trichophyton mentagrophytes, 445, 48 h
[33] = tested on: Mycobacterium tuberculosis; assay: Antimycobacterial activity against Mycobacterium tuberculosis H37Rv 331/88 after 14 days; settings: H37Rv 331/88, 336 h
[34] = tested on: Mycobacterium tuberculosis; assay: Antimycobacterial activity against Mycobacterium tuberculosis H37Rv 331/88 after 21 days; settings: H37Rv 331/88, 504 h
Mycobacterium avium [35] = assay: Antimycobacterial activity against Mycobacterium avium 330/80 after 14 days; settings: 330/80, 336 h
Mycobacterium avium [36] = assay: Antimycobacterial activity against Mycobacterium avium 330/80 after 21 days; settings: 330/80, 504 h
Mycobacterium kansasii [37] = assay: Antimycobacterial activity against Mycobacterium kansasii 235/80 after 7 days; settings: 235/80, 168 h
In short: (§3)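 Šula's semisynthetic medium micromethod at 37 °C, read after 7, 14 and 21 days. The 1.0 McFarland suspension was diluted 10^-4. MIC determined. 6509/96 is a clinical isolate.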

Mycobacterium kansasii [38] = assay: Antimycobacterial activity against Mycobacterium kansasii 235/80 after 14 days; settings: 235/80, 336 h; in short: as §3
Mycobacterium kansasii [39] = assay: Antimycobacterial activity against Mycobacterium kansasii 235/80 after 21 days; settings: 235/80, 504 h; in short: as §3
Mycobacterium kansasii [40] = assay: Antimycobacterial activity against Mycobacterium kansasii 6509/96 after 7 days; settings: 6509/96, 168 h; in short: as §3
Mycobacterium kansasii [41] = assay: Antimycobacterial activity against Mycobacterium kansasii 6509/96 after 14 days; settings: 6509/96, 336 h; in short: as §3
Mycobacterium kansasii [42] = assay: Antimycobacterial activity against Mycobacterium kansasii 6509/96 after 21 days; settings: 6509/96, 504 h; in short: as §3

Work on CC1(C)S[C@@H]2[C@H](NC(=O)Cc3ccccc3)C(=O)N2[C@H]1C(=O)O [PENICILLIN G] yielded an MIC (Staphylococcus aureus [1]) of 0.98 µM (≈ 0.328 µg/mL), an MIC (Staphylococcus aureus [2]) of 0.98 µM (≈ 0.328 µg/mL) and an MIC (Staphylococcus aureus [3]) of 62.5 µM (≈ 20.9 µg/mL). The MIC (Staphylococcus aureus [4]) was 125 µM (≈ 41.8 µg/mL), the MIC [5] was 250 µM (≈ 83.6 µg/mL) and the MIC [6] was 250 µM (≈ 83.6 µg/mL). The MIC (Enterococcus sp. [7]) was 7.81 µM (≈ 2.61 µg/mL), the MIC (Enterococcus sp. [8]) was 15.6 µM (≈ 5.22 µg/mL) and the MIC (Escherichia coli [9]) was 125 µM (≈ 41.8 µg/mL). For the same compound, the MIC (Escherichia coli [10]) was 125 µM (≈ 41.8 µg/mL), the MIC (Klebsiella pneumoniae [11]) was 500 µM (≈ 167 µg/mL) and the MIC (Klebsiella pneumoniae [12]) was 500 µM (≈ 167 µg/mL). It also gave an MIC (Klebsiella pneumoniae [13]) of over 500 µM, an MIC (Klebsiella pneumoniae [14]) of over 500 µM and an MIC (Pseudomonas aeruginosa [15]) of over 500 µM. It also gave an MIC (Pseudomonas aeruginosa [16]) of over 500 µM.

OC(Cn1cncn1)(Cn1cncn1)c1ccc(F)cc1F [FLUCONAZOLE] showed an MIC (Candida albicans [17]) of 0.24 µM (≈ 0.0735 µg/mL), an MIC (Candida albicans [18]) of 0.24 µM (≈ 0.0735 µg/mL) and an MIC (Candida tropicalis [19]) of over 500 µM. For the same compound, the MIC (Candida tropicalis [20]) was over 500 µM, the MIC (Pichia kudriavzevii [21]) was 125 µM (≈ 38.3 µg/mL) and the MIC (Pichia kudriavzevii [22]) was 250 µM (≈ 76.6 µg/mL). It also gave an MIC (Nakaseomyces glabratus [23]) of 31.2 µM (≈ 9.57 µg/mL), an MIC (Nakaseomyces glabratus [24]) of 500 µM (≈ 153 µg/mL) and an MIC (Trichosporon asahii [25]) of 250 µM (≈ 76.6 µg/mL). For the same compound, the MIC (Trichosporon asahii [26]) was 500 µM (≈ 153 µg/mL), the MIC (Aspergillus fumigatus [27]) was over 500 µM and the MIC (Aspergillus fumigatus [28]) was over 500 µM. It also gave an MIC (Lichtheimia corymbifera [29]) of over 500 µM, an MIC (Lichtheimia corymbifera [30]) of over 500 µM and an MIC [31] of 7.81 µM (≈ 2.39 µg/mL). For the same compound, the MIC [32] was 125 µM (≈ 38.3 µg/mL).

NNC(=O)c1ccncc1 [ISONIAZID] showed an MIC [33] of 0.5 µM (≈ 0.0686 µg/mL), an MIC [34] of 1 µM (≈ 0.137 µg/mL) and an MIC (Mycobacterium avium [35]) of over 250 µM. The MIC (Mycobacterium avium [36]) was over 250 µM, the MIC (Mycobacterium kansasii [37]) was over 250 µM and the MIC (Mycobacterium kansasii [38]) was over 250 µM. The MIC (Mycobacterium kansasii [39]) was over 250 µM, the MIC (Mycobacterium kansasii [40]) was 4 µM (≈ 0.549 µg/mL) and the MIC (Mycobacterium kansasii [41]) was 8 µM (≈ 1.1 µg/mL). It also gave an MIC (Mycobacterium kansasii [42]) of 8 µM (≈ 1.1 µg/mL).
